Data on 18 compounds can be found in ChEMBL document CHEMBL2331483, “3-Hydroxypyridin-2-thione as novel zinc binding group for selective histone deacetylase inhibition” (J Med Chem, 2013).

Active and inactive are the calls of the source. No cut-off for these calls is given here.

The target in series [1] is T1, Histone deacetylase 8 (Homo sapiens) (UniProt Q9BY41).
T1 sequence (whole entry): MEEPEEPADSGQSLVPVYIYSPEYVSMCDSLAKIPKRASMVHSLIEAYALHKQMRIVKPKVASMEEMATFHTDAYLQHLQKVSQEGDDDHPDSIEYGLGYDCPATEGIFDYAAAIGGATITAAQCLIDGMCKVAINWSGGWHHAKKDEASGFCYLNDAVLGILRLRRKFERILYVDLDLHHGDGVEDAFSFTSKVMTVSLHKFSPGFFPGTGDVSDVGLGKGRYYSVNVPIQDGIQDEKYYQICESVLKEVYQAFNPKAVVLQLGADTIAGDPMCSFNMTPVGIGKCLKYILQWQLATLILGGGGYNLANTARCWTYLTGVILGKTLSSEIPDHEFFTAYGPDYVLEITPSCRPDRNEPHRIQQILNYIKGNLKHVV
Nature of the series: (§1) Inhibition of HDAC8 (unknown origin) after 60 mins by SAMDI […] analysis.

Series [2] addresses Histone deacetylase 1 (Homo sapiens) (UniProt Q13547). In words: Inhibition of HDAC1 (unknown origin) after 60 mins by SAMDI […] analysis. In outline: (§2)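 Label-free SAMDI deacetylase assay: isoform-optimized peptide substrate (50 μM) with enzyme (250 nM) and inhibitor, 60 min at 37°C. Reactions were quenched with TSA, immobilized on maleimide monolayers, washed and read by MALDI-MS. Yield came from substrate and deacetylated product peak intensities, in triplicate.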

The target in series [3] is T2, Protein deacetylase HDAC6 (Homo sapiens) (UniProt Q9UBN7).
T2 sequence (whole entry): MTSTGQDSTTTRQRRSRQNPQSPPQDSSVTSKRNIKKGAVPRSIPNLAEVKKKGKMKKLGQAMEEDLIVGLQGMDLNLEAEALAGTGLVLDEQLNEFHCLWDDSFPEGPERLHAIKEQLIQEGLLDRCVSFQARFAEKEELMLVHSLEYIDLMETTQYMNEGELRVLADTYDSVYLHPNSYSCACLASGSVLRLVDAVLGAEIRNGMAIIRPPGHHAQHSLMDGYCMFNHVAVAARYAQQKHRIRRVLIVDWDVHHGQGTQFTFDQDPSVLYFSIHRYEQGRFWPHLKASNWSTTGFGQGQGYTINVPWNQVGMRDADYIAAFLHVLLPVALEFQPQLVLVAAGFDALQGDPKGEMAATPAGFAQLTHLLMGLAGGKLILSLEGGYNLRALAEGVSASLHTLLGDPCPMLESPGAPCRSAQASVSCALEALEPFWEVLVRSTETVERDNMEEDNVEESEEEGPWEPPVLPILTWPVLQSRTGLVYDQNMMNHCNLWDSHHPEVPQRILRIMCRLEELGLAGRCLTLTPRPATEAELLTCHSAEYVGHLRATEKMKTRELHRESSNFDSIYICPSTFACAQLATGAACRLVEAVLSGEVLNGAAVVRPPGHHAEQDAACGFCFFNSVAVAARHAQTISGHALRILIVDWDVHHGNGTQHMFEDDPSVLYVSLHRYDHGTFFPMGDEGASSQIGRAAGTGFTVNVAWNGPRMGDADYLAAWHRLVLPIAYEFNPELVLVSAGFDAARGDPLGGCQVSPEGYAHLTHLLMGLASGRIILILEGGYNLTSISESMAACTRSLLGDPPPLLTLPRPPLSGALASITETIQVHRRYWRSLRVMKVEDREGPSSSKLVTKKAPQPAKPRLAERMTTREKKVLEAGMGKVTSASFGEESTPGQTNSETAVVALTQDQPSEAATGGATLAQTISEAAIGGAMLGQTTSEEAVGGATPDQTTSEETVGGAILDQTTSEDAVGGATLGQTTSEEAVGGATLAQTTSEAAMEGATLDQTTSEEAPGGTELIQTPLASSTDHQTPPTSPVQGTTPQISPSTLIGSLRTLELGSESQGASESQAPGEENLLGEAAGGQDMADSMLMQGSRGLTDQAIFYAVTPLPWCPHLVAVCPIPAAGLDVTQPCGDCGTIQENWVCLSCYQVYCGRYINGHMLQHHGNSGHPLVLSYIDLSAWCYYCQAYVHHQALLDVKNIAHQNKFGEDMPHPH
Nature of the series: Inhibition of HDAC6 (unknown origin) after 60 mins by SAMDI mass spectrometric analysis.

The target in series [4] is T2, Protein deacetylase HDAC6 (Homo sapiens). Nature of the series: Inhibition of HDAC6 (unknown origin) at 10 uM after 60 mins by SAMDI […] analysis relative to control. A digest of the protocol: as §2
Series [5] has as its target T3, Histone deacetylase 8 (Homo sapiens, UniProt Q9BY41).
T3 sequence (Q9BY41 whole entry): T1 sequence (whole entry)
The description is as §1.

Series [6] has as its system DU-145. Nature of the series: Cytotoxicity against human DU145 cells assessed as growth inhibition by MTS assay. It is filed as functional, cell-based. A digest of the protocol: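 Cells kept at 37°C in 5% CO2. DU-145 grew in EMEM and LNCaP in RPMI 1640, each with 10% FBS. Cells were plated 24 h before compound treatment, with top concentration 20 μM and final DMSO 0.1%. Viability was read by MTS per the kit protocol. IC50 is mean ± SD from at least 2 independent triplicate experiments.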
(In general: Tetrazolium dyes change colour on reduction, which living cells bring about.)

Series [7] relates to LNCaP. In words: Cytotoxicity against human LNCAP cells assessed as growth inhibition by MTS assay. The class given is functional, cell-based. A digest of the protocol:
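Cells kept at 37°C in 5% CO2. Cells were plated 24 h before compound treatment, with top concentration 20 μM and final DMSO 0.1%. Viability was read by MTS per the kit protocol. IC50 is mean ± SD from at least 2 independent triplicate experiments.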

Series [8] relates to Jurkat. Nature of the series: cells. It is filed as functional, cell-based, Homo sapiens.
Series [9] deals with T1, Histone deacetylase 8 (Homo sapiens). In words: Inhibition of HDAC8 (unknown origin) at 10 uM after 60 mins by SAMDI […] analysis relative to control. In outline:
as §2

Series [10] is described as follows: Aqueous solubility of the compound. The class given is physicochemical. Conditions: buffer.
The mark [11] stands for this setting: Homo sapiens, DU-145, read-out: IC50.
Setting [12] is: Homo sapiens, LNCaP, read-out: IC50.
Where [13] appears, read: Homo sapiens, Jurkat, 72 h, read-out: IC50.

Histone deacetylase 1 (Homo sapiens), sequence (Q13547 whole entry, canonical isoform): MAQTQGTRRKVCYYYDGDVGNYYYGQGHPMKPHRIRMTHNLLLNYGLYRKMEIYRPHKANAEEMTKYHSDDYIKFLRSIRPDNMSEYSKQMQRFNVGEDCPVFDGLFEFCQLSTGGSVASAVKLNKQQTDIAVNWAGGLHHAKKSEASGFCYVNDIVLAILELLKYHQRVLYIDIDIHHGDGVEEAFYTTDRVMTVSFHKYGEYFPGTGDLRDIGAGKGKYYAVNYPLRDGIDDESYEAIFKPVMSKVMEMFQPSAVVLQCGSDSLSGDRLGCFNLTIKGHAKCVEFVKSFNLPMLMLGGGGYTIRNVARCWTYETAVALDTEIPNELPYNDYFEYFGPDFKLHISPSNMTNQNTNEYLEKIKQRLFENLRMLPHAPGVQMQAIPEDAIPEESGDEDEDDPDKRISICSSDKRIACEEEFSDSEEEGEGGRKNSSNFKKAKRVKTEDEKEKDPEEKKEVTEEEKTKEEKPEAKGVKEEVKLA

`Cc1ccc(-c2ccc(Cn3cccc(O)c3=O)cc2)cc1`: the inhibition entry in series [1], in series [2] and in series [3] was “inactive” in each case.

As to `Cc1cccc(-c2ccc(Cn3cccc(O)c3=O)cc2)c1`, the inhibition result in [1], in series [2] and in series [3] was “inactive” in each case.

Regarding `N#Cc1cccc(-c2ccc(Cn3cccc(O)c3=S)cc2)c1`, the inhibition (as a rule, the share of the control response that was lost under treatment) in series [4] was 44%.

On to `CN(C)c1ccc(-c2ccc(Cn3cccc(O)c3=O)cc2)cn1`, for which the inhibition entry in series [1], in [2] and in series [3] was “inactive” throughout.

Consider `CN(C)c1ccc(-c2ccc(Cn3cccc(O)c3=O)cc2)cc1`, for which the inhibition result in series [1], in series [2] and in series [3] was “inactive” each time.

With `N#Cc1ccc(-c2ccc(Cn3cccc(O)c3=O)cc2)cc1`, the inhibition result in series [1], in [2] and in [3] was “inactive” throughout.

In the case of `O=c1c(O)cccn1Cc1ccc(-c2ccncc2)cc1`, the inhibition result in series [1], in series [2] and in [3] was “inactive” in each case.

On to `Oc1cccn(Cc2cn(-c3ccccc3)nn2)c1=S`, for which the half-maximal inhibitory concentration (IC50) (usually the concentration that inhibits the measured activity by half) was 1.57 µM in [5], more than 20 µM in series [6] (setting [11]), 13.1 µM in series [7] (setting [12]) and 4.68 µM in [8] (setting [13]).

Consider `Cn1cccc(O)c1=O`, for which the inhibition result in series [1], in [2] and in [3] was “inactive” each time.

For the compound `CN(C)c1ccc(-c2ccc(Cn3cccc(O)c3=S)cc2)cn1`, the inhibition in series [9] stood at 34%.

Turning to `N#Cc1cccc(-c2ccc(Cn3cccc(O)c3=O)cc2)c1`, the inhibition entry in [1], in series [2] and in [3] was “inactive” throughout.

As to `Cc1ccccc1-c1ccc(Cn2cccc(O)c2=S)cc1`, in series [7] (setting [12]), the IC50 amounted to 7.75 µM.

`Cc1ccccc1-c1ccc(Cn2cccc(O)c2=O)cc1`: the inhibition entry in series [1], in series [2] and in series [3] was “inactive” each time.

Consider `O=c1c(O)cccn1Cc1ccccc1`, for which the inhibition result in series [1], in series [2] and in [3] was “inactive” each time.

Turning to `Oc1ccc[nH]c1=S`, the solubility – broadly, the dissolved amount per volume that the medium holds – in series [10] is less than 0.065 mg/mL. The half-inhibitory concentration (IC50) result in series [6] (du-145), in series [7] (lncap) and in series [8] (jurkat) was “Not Active” in each case.

The compound `CN(C)c1ccc(-c2ccc(Cn3cccc(O)c3=S)cc2)cc1` had a solubility in [10] of less than 0.065 mg/mL. For the same compound, the 50% inhibitory concentration (IC50) in series [6] (setting [11]) was more than 20 µM; in series [7] (setting [12]), 16.2 µM; in series [8] (setting [13]) it was 10.6 µM. Besides, the inhibition in series [4] is less than 20%.

As to `Oc1cccnc1O`, the inhibition in series [9] and in series [4] was less than 20% in each case.

With `O=c1c(O)cccn1Cc1ccc(-c2ccccc2)cc1`, the inhibition entry in series [1], in [2] and in [3] was “inactive” each time.
